This data set can be described thus: Toxicity liver stage against HepG2, at 10uM. Also noted: test concentration 10 uM, cell line HepG2-A16-CD81EGFP. It counts as cell-based. The conditions noted are these: human, HepG2-A16-CD81EGFP cells; read-out: INHIBITION
In short, it runs like this:
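Uninfected HepG2-A16-CD81EGFP cells, 3 × 10^3 per well, 1536-well, plated on prespotted compound at 10 μM final, parasite-free screening media added to match infected plates; puromycin 10 μM positive, DMSO 0.5% negative; run in parallel with 48 h PbLuc assay at 37 °C, 5% CO2; viability by CellTiter-Glo luminescence, normalized to controls.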
Take `O=C(NCCc1ccncc1)c1cccnc1OCC(F)(F)F`: the cytotoxicity at 10 µM was 5.03%.
The result for `O=C(c1cn(Cc2ccccc2)c2ncccc12)N1CCOCC1` reads -0.142%; that for `O=C1NCCN1C(CNS(=O)(=O)C1CC1)Cc1cccc(F)c1` (centres undefined), -3.09%; that for `CCOCC(=O)NCCc1nc(C)cc(C(F)(F)F)n1`, -1.21%.
The result for `COC(CNC(=O)C1CC1)c1ccc(C)s1` (centres undefined) reads -3.08%.
The result for `Cn1cccc1C(=O)N1CCC2(CC1)CCN2S(C)(=O)=O` reads 8.73%; that for `CN(C)S(=O)(=O)NCC1OCCc2cn(CC3CCOCC3)nc21` (centres undefined), 7.4%; that for `CN1C(Cn2cccn2)C[C@@H]2CN(Cc3nccs3)CC[C@@H]21` (some centres undefined), 3.8%.
As to `O=C1CC(c2ccccc2C(F)(F)F)c2sc(N3CCOCC3)nc2N1` (centres undefined), the cytotoxicity at 10 µM is 9.18%.
The figure for `Cc1nn(CC(=O)Nc2ccon2)cc1Br` is 4.95%.
The result for `CCn1cc(Cl)c(C(=O)NCCCO)n1` reads 6.42%; that for `COCC(=O)Nc1nn(Cc2ccc(F)cc2)cc1Cl`, 7.19%; that for `COCC(=O)NCCCn1ncc2c(C)cccc21`, 7.55%.
The result for `O=C1CC(c2ccncc2)c2c(sc3c2CCCC3)N1` (centres undefined) reads 5.57%; that for `Fc1ccccc1-c1cccc(C2CCCN(C3CCOCC3)C2)n1` (centres undefined), 0.22%.
Take `O=C(c1cncs1)N1CCc2[nH]nc(Nc3ccccc3)c2C1`: the cytotoxicity at 10 µM is 8.26%.
The figure for `CNC(=O)CCc1cc(C)nc(C2CCN(c3ccccc3)CC2)c1` is 3.56%; for `CN(C)c1nccc(C2CN(S(C)(=O)=O)C2)n1` it is 6.95%; for `CCn1c(C)nc2cc(NC(=O)C3CN(C(C)=O)C3)ccc21` it is 3.46%.
As to `O=C(CO)N1CCC(c2ccnc(Nc3cc(C(F)(F)F)ccn3)n2)C1` (centres undefined), the cytotoxicity at 10 µM was found to be 18%.
The result for `CCN1CCN(Cc2c(C3CCCC3)[nH]c3ncccc23)CC1` reads 13.1%.
The result for `CN(Cc1ccc(F)cc1)CC1(O)CCN(C(=O)c2cccs2)C1` (centres undefined) reads -12.6%; that for `Cc1ncoc1C(=O)N1CC[C@@H](O)[C@@H](O)[C@H](N2CCC(F)(F)CC2)C1`, 2.3%.
As to `Cn1cccc1C(=O)N1CCC(O)(CN2CCc3ccccc3C2)C1` (centres undefined), the cytotoxicity at 10 µM was 3.77%.
As to `CCC(NC(=O)c1ccco1)c1nc(C(F)(F)F)cs1` (centres undefined), the cytotoxicity at 10 µM is -0.183%.
The result for `CS(=O)(=O)CCC(=O)N1CCC(c2ccc(F)c(F)c2)CC1` reads 7.09%; that for `COCC(O)CNC(=O)Nc1ccc(Cl)cc1-n1cccc1` (centres undefined), -6.93%.
The result for `COc1cc(NCCNC(=O)c2cc[nH]c2C)cc(OC)c1` reads -4.33%; that for `CCc1noc(CN2CCN(C(=O)OC(C)(C)C)C(C)C2)n1` (centres undefined), 2.53%.
The figure for `CC(C)CC1COCCN1C(=O)Cc1cccs1` (centres undefined) is 5.84%.
Regarding `O=C(CS(=O)(=O)Cc1nnnn1C1CC1)NCC1CC1`, the cytotoxicity at 10 µM was found to be 16.6%.
The result for `O=S(=O)(Cc1ccccc1F)N1CCCC1c1nnc2n1CCCCC2` (centres undefined) reads 7.17%; that for `O=c1[nH]ncc(NCCOc2ccc3c(c2)OCO3)c1Cl`, 3.1%.
The figure for `COc1ccsc1C(=O)N1CCCC1c1c(C)nn(C)c1OC` (centres undefined) is -0.561%; for `CC(C)(C)c1cc(NC(=O)CN2CCCCC2Cn2cncn2)on1` (centres undefined) it is 0.0788%.
The result for `CC1(C)CCC(C(=O)N2CCCO2)c2ccccc21` (centres undefined) reads -0.636%; that for `CSCc1cccc(NC(=O)N2CCC(N3CC=CC3)C2)c1` (centres undefined), -1.83%.
Regarding `CCS(=O)(=O)c1ccc2c(c1)N1CCS(=O)(=O)N=C1O2`, the cytotoxicity at 10 µM came to 10.3%.
The result for `O=S(=O)(Nc1ccccn1)c1cc(Cl)cc2c1OCC2` reads 0.38%; that for `Cc1cccc(C(C)(C)CNC(=O)CN(C)c2cnccn2)c1`, 1.79%; that for `CS(=O)(=O)CCCNC1(c2cccc(F)c2)CC1`, -3.39%.
The result for `O=C(NCCc1ccccc1)N1CCC(C2OCCO2)CC1` reads -46.5%; that for `Cc1cccc(Sc2nccn(C)c2=O)c1`, 3.52%; that for `CNS(=O)(=O)c1cccc(C(C)NCc2cccc(OC)c2)c1` (centres undefined), -12.3%.
The result for `Cc1nc(C)n(CC2CCCCN2CCCS(=O)(=O)N(C)C)n1` (centres undefined) reads -18.5%; that for `COC(=O)C(C)(C)NC(=O)C1CC(=O)N(C2CCCC2)C1` (centres undefined), -10.3%.
Consider `O=c1[nH][nH]cc1-c1ccnc(NCCc2ccc(F)cc2)n1`, for which the cytotoxicity at 10 µM turned out to be 3.44%.
The result for `CC(C)NC(=O)NCc1cc(-c2ccco2)n(CC(F)(F)F)n1` reads -12.8%; that for `CC(C)[C@H](NS(C)(=O)=O)C(=O)NCc1cc(-c2ccccc2)nn1C`, -7.88%.
The result for `CCn1c(CC2CCN(C(=O)C3CC(C(C)C)=NO3)CC2)nn(C)c1=O` (centres undefined) reads 3.72%.
Take `OCC1(O)CCN(Cc2noc(-c3ccccc3)n2)CC1`: the cytotoxicity at 10 µM was -0.0739%.
Regarding `CCN1CCCCC1C(=O)N1CCc2onc(-c3ccc(Cl)cc3)c2C1` (centres undefined), the cytotoxicity at 10 µM was -60.1%.
The result for `CCSc1ccc(C(=O)N2CCC3(CCC(=O)N(C)C3)CC2)s1` reads -11.2%; that for `CC(=O)Nn1c(C)cc(CN2CCCN(Cc3ccncc3)CC2)c1C`, 5.63%.
Consider `CN(Cc1ccccc1)c1ncccc1CNC1CCCC1`, for which the cytotoxicity at 10 µM was -8.8%.
The figure for `CCCc1cc(C(=O)N[C@@H](CO)[C@@H](O)c2ccccc2)n(C)n1` is 4.76%; for `CCC(C)N(Cc1sccc1C)C(=O)c1ccc(S(C)(=O)=O)cc1` (centres undefined) it is 6.7%; for `CC(=O)NCC1CCCN(Cc2nc(Cc3ccccc3F)no2)C1` (centres undefined) it is -11.1%.
The result for `Cc1noc(CN(C)Cc2cnc(N3CCOCC3)nc2)n1` reads -14%.
As for `NC(=O)CN1CC2(CCC1=O)CCN(Cc1cc(F)cc(F)c1)CC2`, the cytotoxicity at 10 µM worked out at 7.1%.
The figure for `CCCN1CCCn2nc(CNS(=O)(=O)c3ccc(F)cc3)cc2C1` is -8.57%; for `COCCCN(C)C(=O)Cn1cccc(OC)c1=O` it is 7.52%.
The figure for `NC(=O)c1cc2c(nc1CCOCc1ccccc1)CCC2` is 2.99%; for `CCN1CC2(CCN(Cc3nc(CSC)no3)CC2)CC1=O` it is -1.41%; for `Cc1ccc(N2C[C@@H](CN3CCOCC3)[C@@H](CO)C2)nn1` it is 7.13%.
Regarding `CC(C)[C@H]1CN(CCCO)C[C@@H]1NC(=O)CCC(F)(F)F`, the cytotoxicity at 10 µM is -0.6%.
The result for `COCCS(=O)(=O)c1ncc(CN(C)CC(C)C)n1Cc1ccccc1` reads -1.27%; that for `CC(C)c1nc(CN(C)Cc2ccc(F)cc2)cs1`, -8.81%.
As to `CC(=O)c1cc(C(=O)N2CCC3(CC2)Nc2ccccc2NC3=O)cs1`, the cytotoxicity at 10 µM was 3.54%.
The result for `Cc1ccc2nc(CN3CCCC3c3cccnc3)cc(O)c2c1` (centres undefined) reads 3.16%; that for `CCOc1ccc2[nH]c(=O)c(CN3CCC(O)CC3)cc2c1`, 1.25%.
In the case of `CS(=O)(=O)NCc1cc2n(n1)CCCN(Cc1nc3ccccc3[nH]1)C2`, the cytotoxicity at 10 µM is -4.55%.
Take `CN(C)S(=O)(=O)N1CCN(C(=O)c2ccc3ccn(C)c3c2)CC1`: the cytotoxicity at 10 µM is -7.56%.
The figure for `CC(C)C(=O)NCC(=O)N(C)C1CCCN(CCc2ccccc2)C1` (centres undefined) is -16.9%; for `CCn1nc2nc(SCC(=O)O)cc(C(F)F)c2c1C` it is -3.78%; for `CCn1ncc(-c2cc(C(F)F)n3nc(CCC(=O)O)nc3n2)c1C` it is -9.44%.
Take `Cc1cc2ccccc2n1CCC(=O)NCc1ncc[nH]1`: the cytotoxicity at 10 µM was 4.37%.
The figure for `Cc1cc(C2CCCN2Cc2ccn(C)c(=O)c2)on1` (centres undefined) is -6.04%; for `Cc1nc(CN2CCCC(NCc3ccsc3)C2)no1` (centres undefined) it is 0.504%; for `c1ccc(CCN2CCN(c3ccc4nncn4n3)CC2)nc1` it is -7.93%.
The figure for `CC(Cn1cccn1)NC(=O)Nc1nccs1` (centres undefined) is -9.55%; for `Cc1ncc2c(n1)CCN(C(=O)Cc1c(C)noc1C)C2` it is -8.55%.
The result for `O=C(CN1CCCC1Cn1cncn1)NCCOc1cccc(F)c1` (centres undefined) reads -3.24%.
Regarding `COc1c(CNCCNC(=O)c2ccco2)c(C)nn1C`, the cytotoxicity at 10 µM was -5.92%.
On to `O=C1NCCN1C1CCCN(Cc2nnc(-c3ccc(F)cc3)o2)C1` (centres undefined), for which the cytotoxicity at 10 µM was -7.69%.
The figure for `CN1CCCC1CNC(=O)CCCOc1ccc(F)cc1` (centres undefined) is -7.67%; for `COC(=O)CN(C)C1CCc2ccccc21` (centres undefined) it is -7.59%; for `Fc1ccc([C@@H]2COC[C@H]2NCc2cccc(F)c2)cc1` it is -2.92%.
The result for `COc1ccc(C(=O)CN(C2=NCCCCC2)c2ccccc2)cc1` reads 9.62%.
The figure for `CCS(=O)(=O)N1CCc2c(CN(C)Cc3ccco3)cncc2C1` is -4.85%.
On to `Cn1cc(CN2CCC3(CCC(C(=O)NCC4CC4)C3)CC2)cn1` (centres undefined), for which the cytotoxicity at 10 µM turned out to be 3.47%.
The figure for `O=C(Nc1cccc(CNCc2cccs2)c1)C1CC1` is -8.3%; for `CC(=O)NC1CCN(c2cc(C3CCNCC3)ccn2)CC1` it is 2.93%.
The result for `Cn1nc(Cn2cccn2)c2c1CN(Cc1ccoc1)C2` reads -3.77%; that for `Cc1ccc(N2C[C@@H]3CCCO[C@@H]3[C@H](N3CCCC3)C2)nn1`, 2.96%; that for `CCn1ccnc1CN1CCNCC1C` (centres undefined), -3.03%.
Take `CCN(CC)[C@@H]1CN(Cc2nccn2C)[C@@H]2CCCO[C@H]12`: the cytotoxicity at 10 µM stood at 4.92%.
The result for `Cn1cnc2c1C(COCc1cccnc1)N(Cc1nccs1)CC2` (centres undefined) reads 10.5%; that for `CC(C)N(C)Cc1cncc2c1CCN(Cc1ccoc1)C2`, -109%.

For the origin of these results see ChEMBL document CHEMBL4513216, “Probing the Open Global Health Chemical Diversity Library for Multistage-Active Starting Points for Next-Generation Antimalarials” (ACS Infect Dis, 2020).
